From PubChem
E-sel inducer: induces E-selectin expression in human endothelial cells | hit rate 0.37% among 260,000 | HUVEC E-selectin immunofluorescence imaging; normalized: neutral wells 0, TNF-alpha wells 100 | P16581 | AID 686992 | activation, % at 7.58 µM;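 active = mean E-selectin-positive cell signal at least 10% of the positive control, reached in at least 60% of replicates, without over 20% cell loss; inconclusive = no rule given, readout overlaps actives, possibly toxicity-flagged; inactive = the rest, including those meeting only one limit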
Target sequence (P16581 whole entry, looked up): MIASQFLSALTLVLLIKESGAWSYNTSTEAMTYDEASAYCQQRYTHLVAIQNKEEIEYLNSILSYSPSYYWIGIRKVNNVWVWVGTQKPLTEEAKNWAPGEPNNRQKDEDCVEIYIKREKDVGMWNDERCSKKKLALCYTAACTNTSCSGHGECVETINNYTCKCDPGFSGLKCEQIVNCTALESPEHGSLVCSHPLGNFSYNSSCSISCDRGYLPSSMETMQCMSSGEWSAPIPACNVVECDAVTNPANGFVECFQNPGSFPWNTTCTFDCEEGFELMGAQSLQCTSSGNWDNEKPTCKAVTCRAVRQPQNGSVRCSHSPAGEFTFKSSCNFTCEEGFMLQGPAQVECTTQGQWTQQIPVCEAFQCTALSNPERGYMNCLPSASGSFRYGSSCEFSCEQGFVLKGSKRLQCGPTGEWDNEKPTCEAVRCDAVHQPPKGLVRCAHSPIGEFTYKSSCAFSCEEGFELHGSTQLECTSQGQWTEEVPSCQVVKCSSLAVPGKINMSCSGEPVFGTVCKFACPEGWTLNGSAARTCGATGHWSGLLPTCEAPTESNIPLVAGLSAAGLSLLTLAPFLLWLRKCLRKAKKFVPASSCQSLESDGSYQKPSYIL
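Read-out basis: % PE-positive cells; Test system: HUVEC primary endothelial cells; Technique: immunofluorescence imaging; Dosing: single-point compound dose.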
CFTR F508del cor: CFTR F508del correction in bronchial cells. activity (quench increase), % at 7.58 µM. AID 720511. hit rate 0.36% among 350,000. CFBE cells, YFP halide quenching; stimulated with forskolin plus potentiator P3; % fluorescence drop versus neutral controls;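 active = mean added fluorescence quench of at least 8% versus neutral control, with both replicates also reaching 8%; inconclusive = only one of the mean or replicate conditions met; inactive = mean below 8% and not both replicates reaching 8%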;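 note: cells transiently co-express mutant CFTR-F508del with the halide-sensitive YFP; corrector assay measuring rescue of mutant channel to the surface after 24 h compound exposure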
FGF22 binding: FGF22 (human) thermal shift binding; activity (Tm shift, normalised), % at 9.99 µM; hit rate 1.5% among 340,000; recombinant FGF22 thermal shift, SYPRO orange fluorescence; percent of sucrose octasulfate shift, DMSO zero;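 active = mean Tm shift, scaled 0 neutral to 100 positive control, at about 1.3% or above, every replicate too, limit read from the data; inconclusive = no clear call, values can overlap the other calls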
ERAP1 HTS inh: ERAP1 (human) enzyme inhibition; recombinant ERAP1, Leu-AMC fluorescence, 60 min; inhibition, % at 10.7 µM; Q9NZ08; hit rate 0.15% among 340,000;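 active = mean replicate inhibition of at least 30%, or all replicates individually reaching that 30% level; inactive = mean below 30% and not every replicate reaching it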;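 note: 0% = neutral control wells and 100% = L-leucinethiol positive control wells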
DENV2 CPE rescue: DENV2-induced cell death inhibition. CPE inhibition, % at 9.99 µM. DENV2-infected cells, cytopathic effect rescue, plate reader. hit rate 1.7% among 350,000. AID 651640; in the data active = CPE inhibition above about 20%, passing the limit was not always enough; inconclusive = no clear call, values can overlap the other calls; tested in BHK-21 cells;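 note: 0% = median of neutral control wells and 100% = median of positive control wells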
The depositor's hits bear a star; ? = inconclusive; . = no result given; ! = not confirmed by another sample. In the library only some 3.7% were active in any assay of this set; here they are far more common.

SMILES | E-sel inducer | CFTR F508del cor | FGF22 binding | ERAP1 HTS inh | DENV2 CPE rescue
O=C(NN1CCOCC1)c1ccc(S(=O)(=O)N2CCCCC2)cc1 | . | 0.6 | 0.0 | 0.2 | -1.5
CO[C@H]1CN(C)C(=O)c2cc(NC(=O)c3cnccn3)ccc2OC[C@H](C)N(C(C)=O)C[C@H]1C | -0.1 | 1.3 | -0.2 | 0.2 | 13.0
CN(C)CC(=O)N[C@@H]1CC[C@H](CCNC(=O)C2CCCC2)O[C@@H]1CO | -0.5 | -2.5 | 0.3 | -2.1 | 53.6*
C[C@@H]1CN([C@@H](C)CO)S(=O)(=O)c2ccc(C#Cc3ccccc3F)cc2O[C@@H]1CN(C)C(=O)c1ccc2c(c1)OCO2 | -0.1 | 4.8 | 0.1 | -0.7 | -2.4
CCC(C)[C@H]1COCCS(=O)(=O)N1Cc1ccc(Br)cc1 (stereo partly drawn) | 0.0 | 1.4 | -0.1 | -3.6 | 100.2*
C[C@H](CO)N1C[C@H](C)[C@H](CN(C)C(=O)Nc2ccc(F)cc2)OCc2ccccc2-c2c(n(C)c3ccccc23)C1=O | -1.6 | -1.6 | 0.0 | -1.6 | 73.4*!
C[C@H](CO)N1C[C@H](C)[C@@H](CN(C)C(=O)c2ccccc2)OCCCC[C@H](C)Oc2ccc(NC(=O)C3CCCCC3)cc2C1=O | 0.1 | 0.1 | 0.0 | -0.6 | 33.6*
CC(C)C#Cc1ccc2c(c1)O[C@@H](CN(C)Cc1ccncc1)[C@H](C)CN([C@@H](C)CO)S2(=O)=O | -0.3 | -2.6 | -0.4 | . | 1.6
CCO[C@@H]1OC(C(=O)NCc2nc3ccccc3[nH]2)=C[C@H](c2coc3ccccc3c2=O)[C@H]1CCCO | 0.1 | -2.0 | -0.2 | -2.6 | 50.2*
COc1ccc2c3c([nH]c2c1)[C@H](CO)N(C(=O)c1ccccc1)CC31CCN(C(=O)NC(C)C)CC1 | -0.6 | 0.9 | -0.2 | 1.3 | 7.5
CN(C)CC(=O)N1[C@H](CO)[C@@H](c2ccccc2)C12CN(Cc1cc(F)ccc1F)C2 | 0.3 | -2.6 | -0.3 | -1.2 | -9.2
Cc1nc2ccccc2n1CC(O)COc1ccc(Br)cc1 (stereo not drawn) | . | -0.2 | 43.9* | -3.5 | -4.1
COC(=O)CCN(Cc1ccccc1)S(=O)(=O)c1ccccc1Br | -0.1 | -0.5 | 0.1 | 1.4 | 1.6
O=C(Nc1ccccc1N1CCCC1)c1cc(Cl)ccc1Cl | . | 0.2 | 44.5* | 0.3 | ?
COc1ccc(CNC(=O)C[C@H]2CC[C@@H](NC(=O)CN(C)C)[C@H](CO)O2)cc1 | 0.0 | -1.1 | 0.1 | 0.4 | -1.8
CCCC(NC(=O)Cc1c(C)c2cc3c(C)c(C)oc3c(C)c2oc1=O)C(=O)N[C@@H](Cc1ccccc1)C(=O)O (stereo partly drawn) | . | 0.6 | 0.0 | -0.3 | 48.8*
CC(C)C[C@H]1CNC(=S)N1C[C@H]1CCCN1C[C@H](CC(C)C)N1C[C@H](Cc2ccc(O)cc2)N(CCc2ccccc2)C1=S | -0.3 | -1.9 | -0.2 | 0.9 | 39.1*
Cc1ccccc1Nc1nc(N)nc(COC(=O)c2cccc(S(=O)(=O)N(C)C)c2)n1 | -0.4 | 3.7 | 0.0 | 0.6 | -0.9
COCC(=O)N1[C@H](CO)[C@@H](c2ccccc2)[C@@H]1CN(C)C(=O)c1ccccc1 | -0.2 | -1.8 | 0.0 | 0.0 | -13.1
Nc1nc2c(s1)COc1ccccc1-2 | . | -1.7 | 42.9* | 2.5 | -3.4
O=C(CC1CC1)Nc1ccc2c(c1)[C@@H]1C[C@H](CC(=O)NC3CCCC3)O[C@@H](CO)[C@@H]1O2 | 3.6 | 1.0 | -0.2 | 2.7 | 29.0*!
Cc1ccc(C(=O)N(Cc2nnc(-c3ccc(Cl)cc3)o2)C2CC2)o1 | 59.2* | 0.5 | 0.0 | -1.2 | -6.3
CN(C)CC(=O)N[C@@H]1C=C[C@@H](CC(=O)NCCN2CCCCC2)O[C@H]1CO | -0.1 | 2.7 | -0.3 | 0.6 | 4.1
O=C(C[C@H]1C[C@@H]2c3cc(NC(=O)C4CCC4)ccc3O[C@@H]2[C@H](CO)O1)NCc1cc(F)ccc1F | 0.0 | -2.1 | -0.5 | 0.6 | -1.2
COc1cccc(C2Oc3ccccc3C3CC(c4cccs4)=NN32)c1 (stereo not drawn) | -0.2 | 1.6 | 0.0 | 1.1 | 81.2*
CCCC12CN3CC(C)(CN(C1)C3c1ccc([N+](=O)[O-])o1)C2=O (stereo not drawn) | 2.8 | 0.5 | 0.1 | 3.3 | 5.7
CCCNC(=O)C[C@@H]1CC[C@@H]2[C@@H](COc3ccc(NC(=O)c4cscn4)cc3C(=O)N2C)O1 | 0.6 | 1.5 | . | . | .
CC(C)COCC(O)CC(Cc1ccccc1)C(=O)NN (stereo not drawn) | . | 0.5 | 43.5* | 2.5 | 10.3
CC(C)C[C@@H]1CC2=C(C(=O)OC(C)(C)O2)[C@H](CCc2ccccc2)O1 | 0.1 | 1.0 | -0.5 | -5.7 | 28.6*
